Source: ChEMBL document CHEMBL1125829, “1,3,8-trisubstituted xanthines. Effects of substitution pattern upon adenosine receptor A1/A2 affinity” (J Med Chem, 1991)

Legend:
Adenosine receptor A1 [1] = biological target: T1, Adenosine receptor A1 (Rattus norvegicus, UniProt P25099); experiment: Binding affinity against adenosine A1 receptor in rat cortex by the displacement of [3H]cyclohexyladenosine (CHA).; format: tissue-based
T1 sequence (P25099 whole entry): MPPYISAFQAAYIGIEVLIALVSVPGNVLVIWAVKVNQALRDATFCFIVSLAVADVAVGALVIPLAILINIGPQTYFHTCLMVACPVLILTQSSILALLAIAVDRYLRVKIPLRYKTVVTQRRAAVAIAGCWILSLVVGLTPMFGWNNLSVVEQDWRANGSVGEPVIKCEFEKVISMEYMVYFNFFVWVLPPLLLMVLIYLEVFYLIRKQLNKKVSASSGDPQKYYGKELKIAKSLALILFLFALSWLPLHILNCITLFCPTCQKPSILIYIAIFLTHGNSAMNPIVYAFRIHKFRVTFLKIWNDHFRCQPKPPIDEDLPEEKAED

Adenosine A2 receptor [2] = biological target: T2, Adenosine A2 receptor (Rattus norvegicus, UniProt P29276+P30543); experiment: Binding affinity against adenosine A2 receptor in rat striatum by the displacement of [3H]N-ethyladenosine-5''-uronamide(NECA).; format: tissue-based
Adenosine receptor A1 [3] = biological target: T1, Adenosine receptor A1; experiment: Binding affinity against Adenosine A1 receptor in rat cortex by displacement of [3H]cyclohexyladenosine (CHA)
In short: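 Male Sprague-Dawley rat cerebral cortex membranes, homogenized in 50 mM Tris-HCl pH 7.4, pretreated 30 min at 37 °C with ADA (2 IU/mL), 7.5 mg tissue per tube. 1.0 nM [3H]CHA, 12 xanthine concentrations, triplicates, 2 h at 25 °C; nonspecific with 10 μM 2-chloroadenosine; filtration, scintillation counting.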

Adenosine A2 receptor [4] = biological target: T2, Adenosine A2 receptor; experiment: Binding affinity against Adenosine A2 receptor in rat striatum by displacement of [3H]N-ethyladenosine-5''-uronamide(NECA); format: tissue-based
In short: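 Male Sprague-Dawley rat striatal membranes, 5 mg tissue, in 50 mM Tris-HCl pH 7.7 with 10 mM MgCl2, 0.1 unit/mL ADA and 50 nM CPA to block A1 sites. 4 nM [3H]NECA, 12 xanthine concentrations, triplicates, 1 h at room temperature; nonspecific with 100 μM CPA; filtration counting. IC50 by log-logit, Ki by Cheng-Prusoff (Kd 4 nM).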

[5] = biological target: Adenosine receptors; A1 & A2 (Rattus norvegicus) (UniProt P29276+P25099+P30543); experiment: Ratio of binding affinities for adenosine A2 and A1 receptors; format: protein assay

Row | Ki (Adenosine receptor A1 [1]) [µM] | Ki (Adenosine A2 receptor [2]) [µM] | Ki (Adenosine receptor A1 [3]) [µM] | Ki (Adenosine A2 receptor [4]) [µM] | Ratio [5] | SMILES
1 | 0.00063 |  |  |  |  | CCCn1c(=O)c2nc(-c3ccc(O)cc3)[nH]c2n(CCC)c1=O
2 | 0.0139 | 0.254 |  |  |  | CCCn1c(=O)n(C)c(=O)c2[nH]c(-c3ccc(C#N)cc3)nc21
3 |  |  | 0.0032 |  |  | CCCn1c(=O)c2[nH]c(-c3cccs3)nc2n(CCC)c1=O
4 | 0.0578 | 0.593 |  |  |  | CCCn1c(=O)c2nc(CCc3ccccc3)[nH]c2n(CCC)c1=O
5 | 0.00204 | 0.0394 |  |  |  | CCCn1c(=O)c2nc(-c3ccsc3)[nH]c2n(CCC)c1=O
6 |  |  |  | 0.173 | 54 | CCCn1c(=O)c2nc(-c3cccs3)[nH]c2n(CCC)c1=O
7 |  | 0.0933 |  |  |  | CCCn1c(=O)n(C)c(=O)c2[nH]c(-c3ccccc3)nc21
8 |  | 0.0851 |  |  |  | CCCn1c(=O)c2nc(/C=C/c3ccccc3)[nH]c2n(CCC)c1=O
9 |  | 0.644 |  |  |  | Cn1c(=O)c2nc(-c3ccccc3)[nH]c2n(C)c1=O [8-PHENYL THEOPHYLLINE]
10 |  |  | 0.0728 | 1.2 | 16 | CCCn1c(=O)n(C)c(=O)c2[nH]c(-c3cccnc3)nc21
11 | 0.275 | 1.44 |  |  |  | CCCn1c(=O)c2nc(CCc3ccccc3)[nH]c2n(C)c1=O
12 | 0.0218 | 0.476 |  |  |  | CCCn1c(=O)n(C)c(=O)c2[nH]c(-c3ccncc3)nc21
13 |  | 0.0465 |  |  |  | CCCn1c(=O)n(C)c(=O)c2[nH]c(/C=C/c3ccccc3)nc21
14 |  |  | 0.0702 |  |  | CCCn1c(=O)c2[nH]c(-c3cccnc3)nc2n(C)c1=O
15 |  | 0.553 |  |  |  | CCCn1c(=O)c2nc(-c3ccccc3)[nH]c2n(C)c1=O
16 | 0.0496 | 0.058 |  |  |  | CCCn1c(=O)c2nc(/C=C/c3ccccc3)[nH]c2n(C)c1=O
17 |  |  | 0.0116 | 0.347 | 30 | CCCn1c(=O)c2nc(-c3cccnc3)[nH]c2n(CCC)c1=O

Row | Ki (Adenosine receptor A1 [1]) [µM] | Ki (Adenosine A2 receptor [2]) [µM] | Ki (Adenosine receptor A1 [3]) [µM] | Ki (Adenosine A2 receptor [4]) [µM] | Ratio [5] | SMILES
18 | 0.0276 | 3.76 |  |  |  | CCCn1c(=O)c2nc(-c3ccncc3)[nH]c2n(C)c1=O
19 |  |  | 0.00468 | 0.0703 | 15 | CCCn1c(=O)n(C)c(=O)c2[nH]c(-c3ccsc3)nc21
20 | 0.00128 | 0.263 |  |  |  | CCCn1c(=O)c2nc(-c3ccc(O)cc3)[nH]c2n(C)c1=O
21 |  |  |  | 3.1 | 44 | CCCn1c(=O)c2nc(-c3cccnc3)[nH]c2n(C)c1=O
22 |  |  | 0.0064 | 0.315 | 49 | CCCn1c(=O)c2nc(-c3ccsc3)[nH]c2n(C)c1=O
23 |  |  | 0.00968 | 0.719 | 74 | CCCn1c(=O)c2nc(-c3cccs3)[nH]c2n(C)c1=O
24 | 0.00448 | 0.189 |  |  |  | CCCn1c(=O)c2nc(-c3ccc(C#N)cc3)[nH]c2n(CCC)c1=O
25 | 0.259 | 1.05 |  |  |  | CCCn1c(=O)n(C)c(=O)c2[nH]c(CCc3ccccc3)nc21
26 | 0.00323 | 0.136 |  |  |  | CCCn1c(=O)c2nc(-c3ccncc3)[nH]c2n(CCC)c1=O
27 | 0.00181 | 0.403 |  |  |  | CCCn1c(=O)n(C)c(=O)c2[nH]c(C3CCCCC3)nc21
28 | 0.00254 | 0.0815 |  |  |  | CCCn1c(=O)n(C)c(=O)c2[nH]c(-c3ccc(O)cc3)nc21
29 | 0.00085 | 0.247 |  |  |  | CCCn1c(=O)n(C)c(=O)c2[nH]c(C3CCCC3)nc21
30 | 0.00106 | 1.01 |  |  |  | CCCn1c(=O)c2nc(C3CCCC3)[nH]c2n(C)c1=O
31 | 0.00893 | 0.329 |  |  |  | CCCn1c(=O)n(C)c(=O)c2[nH]c(-c3cccs3)nc21
32 | 0.00595 | 0.446 |  |  |  | CCCn1c(=O)c2nc(-c3ccc(C#N)cc3)[nH]c2n(C)c1=O
33 | 0.00502 | 0.995 |  |  |  | CCCn1c(=O)c2nc(C3CCCCC3)[nH]c2n(C)c1=O
